Data taken from ChEMBL document CHEMBL1124865, “Synthesis and biological evaluation of a series of parenteral 3'-quaternary ammonium cephalosporins” (J Med Chem, 1990).
≈ marks a conversion by molar mass, not a printed value.

Assays:
[1] = Terminal half life in dogs at the dose of 20 mg/kg.; type: ADME, organism-based, Canis lupus familiaris; design: dose 20 mg/kg; details: dog, in vivo
Summary of the method: (§1)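 Overnight-fasted female mongrel dogs with a Foley bladder catheter; bolus into the cephalic vein. Plasma and urine collected before dosing and over 24 h after. Antibacterial activity measured by microbiological assay.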

[2] = Terminal half life in Rhesus monkeys at the dose of 30 mg/kg.; type: ADME, organism-based, Macaca mulatta; design: dose 30 mg/kg; details: rhesus monkey, in vivo
Summary of the method: (§2)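 Male rhesus monkeys dosed intravenously at 30 mg/kg. Plasma sampled from 0.08–0.1 h up to 6–8 h; urine collected over 0–6/8 and 6/8–24 h. Samples measured by microbiological assay.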

[3] = system: Pseudomonas aeruginosa; assay: Antibacterial activity against Pseudomonas aeruginosa X528; type: functional
[4] = system: Enterobacter cloacae; assay: Antibacterial activity against Enterobacter cloacae EB5; type: functional
[5] = organism: Cavia porcellus; assay: In vitro relative anticholinergic potential in isolated guinea pig trachea; type: functional
Summary of the method: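 Guinea pig trachea in Krebs' solution at 37.5 °C, 95% O2/5% CO2, pH 7.4, 2 g resting tension. Cumulative carbachol log dose-response curve (3-fold steps) run before and 30 min after adding antagonist at 1 mM. […] Tukey test on log2 dose ratios.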

[6] = system: Staphylococcus aureus; assay: Antibacterial activity against penicillin G resistance Staphylococcus aureus; type: functional
[7] = system: Enterococcus faecium; assay: Antibacterial activity against Enterococcus faecium; type: functional; details: Enterococcus faecium; read-out: MIC
[8] = system: Pseudomonas aeruginosa; assay: Antibacterial activity against Pseudomonas aeruginosa PS18; type: functional
[9] = system: Serratia marcescens; assay: Antibacterial activity against Serratia marcescens SE3; type: functional
[10] = system: Streptococcus pyogenes; assay: Antibacterial activity against Streptococcus pyogenes; type: functional
[11] = system: Staphylococcus aureus; assay: Antibacterial activity against penicillin G susceptible Staphylococcus aureus; type: functional
[12] = system: Klebsiella pneumoniae; assay: microbe, parasite or virus in culture; type: functional; details: Klebsiella pneumoniae; read-out: MIC
[13] = system: Enterobacter cloacae; assay: (§3) Antibacterial activity against Enterobacter cloacae 265A; type: functional
[14] = system: Monkey; assay: Percent of dose in Rhesus monkeys urine at the dose of 30 mg/kg.; type: functional, Cercopithecidae; summary of the method: as §2
[15] = Terminal half life in dogs at the dose of 10 mg/kg.; type: ADME, organism-based, Canis lupus familiaris; design: dose 10 mg/kg; details: dog, in vivo; summary of the method: as §1
[16] = system: Bacteria; assay: as §3
[17] = Terminal half life in Rhesus […] the dose of 30 mg/kg.; type: ADME, organism-based, Macaca mulatta; design: dose 30 mg/kg; details: rhesus monkey
Summary of the method: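 Male rhesus monkeys, 4 per compound, given a single intravenous dose of 30 mg/kg. […] Plasma and urine antibiotic levels measured by microbiological assay. Terminal half-life reported in min.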

[18] = system: Mus musculus; assay: In vivo efficacy against Escherichia coli infected mice treated at 1 hr and 5 hr post infection; type: functional
Summary of the method: (§4)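 Mice given lethal experimental infections, with treatment at 1 and 5 h postinfection; ED50 expressed as mg/kg × 2.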

[19] = system: Escherichia coli; assay: Antibacterial activity against Escherichia coli EC14; type: functional
[20] = system: Streptococcus pneumoniae; assay: Antibacterial activity against Streptococcus pneumoniae; type: functional
[21] = system: Klebsiella pneumoniae; assay: Antibacterial activity against Klebsiella pneumoniae X26; type: functional
[22] = system: Mus musculus; assay: In vivo efficacy against Staphylococcus aureus infected mice treated at 1 hr and 5 hr post infection; type: functional; summary of the method: as §4
[23] = system: Escherichia coli; assay: Antibacterial activity against Escherichia coli TEM; type: functional
[24] = system: Mus musculus; assay: In vivo efficacy against Pseudomonas aeruginosa infected mice treated at 1 hr and 5 hr post infection; type: functional; summary of the method: as §4
[25] = Pseudomonas aeruginosa, read-out: MIC
[26] = Enterobacter cloacae, read-out: MIC
[27] = Staphylococcus aureus, read-out: MIC
[28] = Serratia marcescens, read-out: MIC

Molecule CO/N=C(\C(=O)N[C@@H]1C(=O)N2C(C(=O)[O-])=C(C[n+]3ccc4ncn(C)c4c3)CS[C@H]12)c1csc(N)n1 has a half-life [1] of 1.17 h, a half-life [2] of 1.08 h and an MIC [3, 25] of 2 µg/mL (≈ 3.78 µM). It also gave an MIC [4, 26] of 0.125 µg/mL (≈ 0.236 µM), an RAP [5] of 1 and an MIC [6, 27] of 2 µg/mL (≈ 3.78 µM). For the same molecule, the MIC [7] was 128 µg/mL (≈ 242 µM), the MIC [8, 25] was 8 µg/mL (≈ 15.1 µM) and the MIC [9, 28] was 0.125 µg/mL (≈ 0.236 µM). For the same molecule, the MIC ([10]; Streptococcus pyogenes, read-out: MIC) was 0.008 µg/mL (≈ 0.0151 µM), the MIC [11, 27] was 2 µg/mL (≈ 3.78 µM) and the MIC [12] was 8 µg/mL (≈ 15.1 µM). It also gave an MIC [13, 26] of 8 µg/mL (≈ 15.1 µM), a Dose [14] of 52% and a half-life [15] of 1.27 h.
CO/N=C(\C(=O)N[C@@H]1C(=O)N2C(C(=O)[O-])=C(C[n+]3cccc(CC(=O)O)c3)CS[C@H]12)c1csc(N)n1 (stereo in doubt; 17) gave an MIC [16] of 32 µg/mL (≈ 60.1 µM).
Work on CC(C)(O/N=C(\C(=O)N[C@@H]1C(=O)N2C(C(=O)[O-])=C(C[n+]3ccccc3)CS[C@H]12)c1csc(N)n1)C(=O)O [CEFTAZIDIME] yielded a half-life [17] of 0.933 h, an MIC [3, 25] of 2 µg/mL (≈ 3.66 µM) and an RAP [5] of 1. For the same molecule, the MIC [7] was > 128 µg/mL, the MIC [8, 25] was 4 µg/mL (≈ 7.32 µM) and the MIC [9, 28] was 0.5 µg/mL (≈ 0.915 µM). It also gave an MIC [12] of 1 µg/mL (≈ 1.83 µM), an MIC [13, 26] of 64 µg/mL (≈ 117 µM) and a Dose [14] of 64%.
Molecule CO/N=C(\C(=O)N[C@@H]1C(=O)N2C(C(=O)[O-])=C(C[n+]3cccc(CC(=O)O)c3)CS[C@H]12)c1csc(N)n1 (stereo in doubt; 6) has an ED50 [18] of 0.13 mg/kg, an MIC [3] of 8 µg/mL (≈ 15 µM) and an MIC [4] of 0.5 µg/mL (≈ 0.939 µM). For the same molecule, the MIC [19] was 0.015 µg/mL (≈ 0.0282 µM), the MIC [20] was 0.015 µg/mL (≈ 0.0282 µM) and the MIC [6] was 4 µg/mL (≈ 7.51 µM). It also gave an MIC [8] of 32 µg/mL (≈ 60.1 µM), an MIC [9] of 0.25 µg/mL (≈ 0.469 µM) and an MIC [10] of 0.015 µg/mL (≈ 0.0282 µM). The MIC [11] was 4 µg/mL (≈ 7.51 µM), the MIC [21] was 0.015 µg/mL (≈ 0.0282 µM) and the MIC [13] was >128 µg/mL. For the same molecule, the ED50 [22] was 7.8 mg/kg, the MIC [23] was 0.03 µg/mL (≈ 0.0563 µM) and the ED50 [24] was > 50 mg/kg.
